In brackets after ≈: the same amount, converted by molar mass.
Legend:
Staphylococcus aureus [1] = test: Antibacterial activity against methicilin-resistant Staphylococcus aureus NRS 194 assessed as reduction in bacterial growth; type: functional
Method in brief: (§1)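 CLSI broth microdilution in cation-supplemented Mueller–Hinton broth II. Starter cultures were grown overnight at 37 °C with shaking from a single MHA colony, then diluted by OD600 to ~10^6 CFU/mL. Compounds came from 10 mg/mL DMSO stocks and were tested two-fold from 64 to 0.5 mg/L. Plates were incubated 37 °C for 18–24 h. MIC was taken as the lowest concentration with no visible growth. Three independent runs, each in duplicate.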

Staphylococcus aureus [2] = test: Antibacterial activity against Staphylococcus aureus ATCC 29213 assessed as reduction in bacterial growth; type: functional
Method in brief: (§2)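 CLSI broth microdilution in cation-supplemented Mueller–Hinton broth II; overnight starter cultures (37 °C, shaking, 18–24 h) adjusted by OD600 to ~10^6 CFU/mL. Compounds dosed from DMSO stocks (10 mg/mL stock) as two-fold dilutions, 64–0.5 mg/L. Plates held 37 °C, 18–24 h. MIC = lowest concentration without visible growth. Three independent runs, each in duplicate.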

Enterococcus faecalis [3] = test: Antibacterial activity against vancomycin-susceptible Enterococcus faecalis NR 31887 assessed as inhibition of bacterial growth incubated for 18 to 24 hrs by broth microdilution assay; type: functional; details: time 18-24 hrs; method in brief: as §2
Staphylococcus aureus [4] = test: Bactericidal activity against Staphylococcus aureus ATCC 29213 incubated for 24 hrs by time-kill assay; type: functional, organism-based
Method in brief: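 Time-kill: S. aureus ATCC 29213 at ~10^6 CFU/mL in MHBII, exposed to 1× and 10× MIC, 37 °C with shaking for 24 h. Surviving CFU/mL plotted over time; mean of replicate experiments in duplicate.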

Enterococcus faecium [5] = test: Antibacterial activity against vancomycin-resistant Enterococcus faecium NR 31912 assessed as inhibition of bacterial growth
Klebsiella pneumoniae = test: Antibacterial activity against Klebsiella pneumoniae BAA-1705 assessed as reduction in bacterial growth; type: functional; method in brief: as §2
Staphylococcus aureus [6] = test: Antibacterial activity against vancomycin-resistant Staphylococcus aureus VRS 1 assessed as reduction in bacterial growth; type: functional; method in brief: as §1
Enterococcus faecalis [7] = test: Antibacterial activity against vancomycin-susceptible Enterococcus faecalis NR 31888 assessed as inhibition of bacterial growth incubated for 18 to 24 hrs by broth microdilution assay; type: functional; details: time 18-24 hrs; method in brief: as §2
Enterococcus faecalis [8] = test: Antibacterial activity against vancomycin-susceptible Enterococcus faecalis NR 31886 assessed as inhibition of bacterial growth incubated for 18 to 24 hrs by broth microdilution assay; type: functional; details: time 18-24 hrs; method in brief: as §2
Staphylococcus aureus [9] = test: Antibacterial activity against methicilin-resistant Staphylococcus aureus NRS 198 assessed as reduction in bacterial growth; type: functional; method in brief: as §1
Escherichia coli = test: Antibacterial activity against Escherichia coli ATCC 25922 assessed as reduction in bacterial growth; type: functional; method in brief: as §2
Staphylococcus aureus [10] = test: Antibacterial activity against methicilin-resistant Staphylococcus aureus NRS 129 assessed as reduction in bacterial growth; type: functional; method in brief: as §1
Pseudomonas aeruginosa = test: Antibacterial activity against Pseudomonas aeruginosa ATCC 27853 assessed as reduction in bacterial growth; type: functional; method in brief: as §2
Staphylococcus aureus [11] = test: Antibacterial activity against methicilin-resistant Staphylococcus aureus NRS 119 assessed as reduction in bacterial growth; type: functional; method in brief: as §1
Staphylococcus aureus [12] = test: Antibacterial activity against methicilin-resistant Staphylococcus aureus NRS 191 assessed as reduction in bacterial growth; type: functional; method in brief: as §1
Enterococcus faecium [13] = test: Antibacterial activity against vancomycin-resistant Enterococcus faecium NR 31903 assessed as inhibition of bacterial growth
Enterococcus faecalis [14] = test: Antibacterial activity against vancomycin-susceptible Enterococcus faecalis NR 31884 assessed as inhibition of bacterial growth incubated for 18 to 24 hrs by broth microdilution assay; type: functional; details: time 18-24 hrs; method in brief: as §2
Acinetobacter baumannii = test: Antibacterial activity against Acinetobacter baumannii BAA-1605 assessed as reduction in bacterial growth; type: functional; method in brief: as §2
Staphylococcus aureus [15] = test: Antibacterial activity against vancomycin-resistant Staphylococcus aureus VRS 12 assessed as reduction in bacterial growth; type: functional; method in brief: as §1
Enterococcus faecalis [16] = test: Antibacterial activity against vancomycin-susceptible Enterococcus faecalis NR 31885 assessed as inhibition of bacterial growth incubated for 18 to 24 hrs by broth microdilution assay; type: functional; details: time 18-24 hrs; method in brief: as §2
Staphylococcus aureus [17] = test: Antibacterial activity against methicilin-resistant Staphylococcus aureus NRS 100 assessed as reduction in bacterial growth; type: functional; method in brief: as §1
[18] = Selectivity index, ratio of CC50 for cytotoxicity against african green monkey Vero cells assessed as reduction in cell viability to MIC for antibacterial activity against Staphylococcus aureus ATCC 29213 assessed as reduction in bacterial growth; type: toxicity, cell-based; details: read-out: Selectivity Index
Staphylococcus aureus [19] = test: Antibacterial activity against methicilin-resistant Staphylococcus aureus NRS 186 assessed as reduction in bacterial growth; type: functional; method in brief: as §1
[20] = Cytotoxicity against african green monkey Vero cells assessed as reduction in cell viability incubated for 72 hrs by MTT assay; type: toxicity, cell-based; details: chlorocebus sabaeus
Method in brief: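 Vero (ATCC CCL-81) cells seeded at ~10^3 per well, 37 °C, 5% CO2. After 24 h, compound added at 100–12.5 μg/mL for 72 h. MTT then given for 4 h at 37 °C, formazan dissolved in DMSO, absorbance read at 540 nm. CC50 taken as the concentration giving 50% viability loss; doxorubicin as positive control; triplicate.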

Staphylococcus aureus [21] = test: Antibacterial activity against vancomycin-resistant Staphylococcus aureus VRS 4 assessed as reduction in bacterial growth; type: functional; method in brief: as §1
Staphylococcus aureus [22] = test: Antibacterial activity against methicilin-resistant Staphylococcus aureus NRS 193 assessed as reduction in bacterial growth; type: functional; method in brief: as §1
Enterococcus faecium [23] = test: Antibacterial activity against vancomycin-resistant Enterococcus faecium NR 31909 assessed as inhibition of bacterial growth
Staphylococcus aureus [24] = test: Antibacterial activity against methicilin-resistant Staphylococcus aureus NRS 192 assessed as reduction in bacterial growth; type: functional; method in brief: as §1

Row | Compound | MIC (Staphylococcus aureus [1]) | MIC (Staphylococcus aureus [2]) | MIC (Enterococcus faecalis [3]) | MIC (Enterococcus faecium [5]) | MIC (Klebsiella pneumoniae) | MIC (Staphylococcus aureus [6]) | MIC (Enterococcus faecalis [7]) | MIC (Enterococcus faecalis [8]) | MIC (Staphylococcus aureus [9]) | MIC (Staphylococcus aureus [10]) | MIC (Staphylococcus aureus [11]) | MIC (Staphylococcus aureus [12]) | MIC (Enterococcus faecium [13]) | MIC (Enterococcus faecalis [14]) | MIC (Staphylococcus aureus [15]) | MIC (Enterococcus faecalis [16]) | MIC (Staphylococcus aureus [17]) | MIC (Staphylococcus aureus [19]) | CC50 at 72 h [20] | MIC (Staphylococcus aureus [21]) | other results
1 | O=C1N/C(=N\c2nc3ccccc3o2)S/C1=C\c1cc(Cl)ccc1O | 1 µg/mL (≈ 2.69 µM) | 1 µg/mL (≈ 2.69 µM) | 2 µg/mL (≈ 5.38 µM) | 0.125 µg/mL (≈ 0.336 µM) | > 64 µg/mL | 1 µg/mL (≈ 2.69 µM) | 4 µg/mL (≈ 10.8 µM) | 4 µg/mL (≈ 10.8 µM) | 1 µg/mL (≈ 2.69 µM) | 0.5 µg/mL (≈ 1.34 µM) | 1 µg/mL (≈ 2.69 µM) | 0.5 µg/mL (≈ 1.34 µM) | 1 µg/mL (≈ 2.69 µM) | 4 µg/mL (≈ 10.8 µM) | 0.5 µg/mL (≈ 1.34 µM) | 4 µg/mL (≈ 10.8 µM) | 0.5 µg/mL (≈ 1.34 µM) | 0.5 µg/mL (≈ 1.34 µM) | > 20 µg/mL | 1 µg/mL (≈ 2.69 µM) | Activity (Staphylococcus aureus [4]): Dose-Dependent Effect; MIC (Escherichia coli): > 64 µg/mL; MIC (Pseudomonas aeruginosa): > 64 µg/mL; MIC (Acinetobacter baumannii): > 64 µg/mL; selectivity ratio [18]: > 20; MIC (Staphylococcus aureus [22]): 1 µg/mL (≈ 2.69 µM); MIC (Enterococcus faecium [23]): 0.125 µg/mL (≈ 0.336 µM); MIC (Staphylococcus aureus [24]): 1 µg/mL (≈ 2.69 µM)
2 | C[C@H]1COc2c(N3CCN(C)CC3)c(F)cc3c(=O)c(C(=O)O)cn1c23 [LEVOFLOXACIN ANHYDROUS] | 0.125 µg/mL (≈ 0.346 µM) | 0.125 µg/mL (≈ 0.346 µM) | 0.25 µg/mL (≈ 0.692 µM) | 64 µg/mL (≈ 177 µM) | 64 µg/mL (≈ 177 µM) | 64 µg/mL (≈ 177 µM) | 0.25 µg/mL (≈ 0.692 µM) | 0.25 µg/mL (≈ 0.692 µM) | 32 µg/mL (≈ 88.6 µM) | 0.25 µg/mL (≈ 0.692 µM) | 16 µg/mL (≈ 44.3 µM) | 16 µg/mL (≈ 44.3 µM) | > 64 µg/mL | 0.25 µg/mL (≈ 0.692 µM) | 32 µg/mL (≈ 88.6 µM) | 0.25 µg/mL (≈ 0.692 µM) | 0.25 µg/mL (≈ 0.692 µM) | 8 µg/mL (≈ 22.1 µM) | > 100 µg/mL | > 64 µg/mL | MIC (Staphylococcus aureus [22]): 32 µg/mL (≈ 88.6 µM); MIC (Enterococcus faecium [23]): 64 µg/mL (≈ 177 µM); MIC (Staphylococcus aureus [24]): 8 µg/mL (≈ 22.1 µM)
3 | O=C1N/C(=N\c2nc3ccccc3o2)S/C1=C\c1ccc(O)cc1 | 2 µg/mL (≈ 5.93 µM) | 2 µg/mL (≈ 5.93 µM) | 8 µg/mL (≈ 23.7 µM) | 0.25 µg/mL (≈ 0.741 µM) | > 64 µg/mL | 2 µg/mL (≈ 5.93 µM) | 16 µg/mL (≈ 47.4 µM) | 16 µg/mL (≈ 47.4 µM) | 2 µg/mL (≈ 5.93 µM) | 2 µg/mL (≈ 5.93 µM) | 2 µg/mL (≈ 5.93 µM) | 2 µg/mL (≈ 5.93 µM) | 4 µg/mL (≈ 11.9 µM) | 16 µg/mL (≈ 47.4 µM) | 2 µg/mL (≈ 5.93 µM) | 16 µg/mL (≈ 47.4 µM) | 1 µg/mL (≈ 2.96 µM) | 1 µg/mL (≈ 2.96 µM) | > 40 µg/mL | 2 µg/mL (≈ 5.93 µM) | MIC (Escherichia coli): > 64 µg/mL; MIC (Pseudomonas aeruginosa): > 64 µg/mL; MIC (Acinetobacter baumannii): > 64 µg/mL; selectivity ratio [18]: > 20; MIC (Staphylococcus aureus [22]): 2 µg/mL (≈ 5.93 µM); MIC (Enterococcus faecium [23]): 0.25 µg/mL (≈ 0.741 µM); MIC (Staphylococcus aureus [24]): 2 µg/mL (≈ 5.93 µM)

Source: ChEMBL document CHEMBL5329174, “Discovery of benzoxazole-thiazolidinone hybrids as promising antibacterial agents against Staphylococcus aureus and Enterococcus species” (RSC Med Chem, 2023)
